The values below come from ChEMBL document CHEMBL4177756, “Small Molecule Neuropilin-1 Antagonists Combine Antiangiogenic and Antitumor Activity with Immune Modulation through Reduction of Transforming Growth Factor Beta (TGFβ) Production in Regulatory T-Cells” (J Med Chem, 2018).

For one data set, the target named is Neuropilin-1 (Homo sapiens, UniProt O14786). Put plainly: Binding affinity to N-terminal His6-tagged recombinant human NRP1-b1 domain expressed in Escherichia coli Rosetta Gami 2 (DE3) pLysS cells by SPR method. In a few lines: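 Human NRP1-b1 (residues 273–427, His6-tagged) was amine-coupled to a CM5 chip at high and low density; an unmodified spot served as reference. Runs were at 25 °C in PBS with 0.05% P20 and 3% DMSO. Compound was tested as 2-fold dilutions from 16 µM to 31 nM with 60 s injections. KD was taken from steady-state responses, DMSO-corrected; mean ± SD of the two surfaces.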
Chain of Neuropilin-1 (O14786 whole entry, the tested form may be a part): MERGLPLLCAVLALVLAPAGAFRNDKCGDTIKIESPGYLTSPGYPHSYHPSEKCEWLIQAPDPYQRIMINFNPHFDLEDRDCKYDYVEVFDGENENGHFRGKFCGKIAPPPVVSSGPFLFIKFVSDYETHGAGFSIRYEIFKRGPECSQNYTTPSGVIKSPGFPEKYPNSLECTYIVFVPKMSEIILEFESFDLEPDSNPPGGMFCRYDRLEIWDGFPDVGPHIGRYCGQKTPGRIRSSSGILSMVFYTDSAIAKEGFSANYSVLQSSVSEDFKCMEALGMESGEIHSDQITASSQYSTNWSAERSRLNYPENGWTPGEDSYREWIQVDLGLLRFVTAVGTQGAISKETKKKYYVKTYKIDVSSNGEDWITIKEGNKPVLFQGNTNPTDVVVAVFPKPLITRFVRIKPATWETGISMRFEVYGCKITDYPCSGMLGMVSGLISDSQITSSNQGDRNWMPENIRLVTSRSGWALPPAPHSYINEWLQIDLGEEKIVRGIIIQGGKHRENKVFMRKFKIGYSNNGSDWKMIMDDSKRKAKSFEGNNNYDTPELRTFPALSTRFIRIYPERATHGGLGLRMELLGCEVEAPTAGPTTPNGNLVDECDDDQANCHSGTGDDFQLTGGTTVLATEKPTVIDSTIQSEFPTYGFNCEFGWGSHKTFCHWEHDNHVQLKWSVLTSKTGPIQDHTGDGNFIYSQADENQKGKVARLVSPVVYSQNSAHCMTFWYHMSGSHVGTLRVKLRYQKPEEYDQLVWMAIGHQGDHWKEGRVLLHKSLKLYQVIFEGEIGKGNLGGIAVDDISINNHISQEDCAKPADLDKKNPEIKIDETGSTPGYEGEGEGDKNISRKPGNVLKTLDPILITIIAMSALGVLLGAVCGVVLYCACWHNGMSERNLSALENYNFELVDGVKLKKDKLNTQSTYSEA
(In general: In SPR one partner is held on a chip, and binding of the other changes the refractive index at the surface.)

The subject of data set [1] is Mus musculus. Put plainly: Cmax in BALB/c mouse at 2 mg/kg, iv administered as bolus dose by LC-MS method. The format is ADME, organism-based. Further details: dose 2 mg/kg, route intravenous. The conditions noted are these: in vivo. The method in brief: (§1)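 Female BALB/c mice, 6–8 weeks old, received 2 mg/kg as a tail-vein bolus formulated in 7.5% DMSO. Blood was taken by cardiac puncture at 5, 15, 30, 60, 180 and 240 min. Plasma was separated by centrifugation, snap-frozen and assayed by LC-MS/MS with electrospray ionization.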

Data set [2] deals with Mus musculus. The experiment in a line: Half life in BALB/c mouse at 2 mg/kg, iv administered as bolus dose by LC-MS method. The class given is ADME, organism-based. The conditions noted are these: in vivo. The method in brief:
as §1

The subject of data set [3] is Mus musculus. The experiment in a line: Tmax in BALB/c mouse at 2 mg/kg, iv administered as bolus dose by LC-MS method. The format is ADME, organism-based. The conditions noted are these: in vivo. The method in brief: as §1
Data set [4] deals with Mus musculus. The experiment in a line: Volume of distribution in BALB/c mouse at 2 mg/kg, iv administered as bolus dose by LC-MS method. The format is ADME, organism-based. Conditions: in vivo. The method in brief: as §1
For data set [5], the system named is Mus musculus. The experiment in a line: AUC (infinity) in BALB/c mouse at 2 mg/kg, iv administered as bolus dose by LC-MS method. Conditions: in vivo. The class given is ADME, organism-based. Further details: dose 2 mg/kg, route intravenous, time infinity. The method in brief:
as §1

For orientation: Kd means the free concentration of one partner at which half of the binding sites on the other are occupied at equilibrium, for simple one-to-one binding. By Cmax is commonly meant the maximum level reached in the sampled fluid or tissue. What is called Tmax is the time from dosing to the highest level. Broadly, the Vd is a proportionality between amount in the body and measured concentration, not a real space. Lower therefore signals confinement near the circulation. For orientation: AUC means concentration integrated over time. Low values mean less exposure, high ones more exposure.

As to `CNC(=O)C1CCN(Cc2ccccc2-c2cc3c(c(S(=O)(=O)Nc4ccsc4C(=O)N[C@@H](CCCNC(=N)N)C(=O)O)c2)OCC3)CC1`, the dissociation constant Kd on Neuropilin-1 was determined as 3020 nM.

For the compound `N=C(N)NCCC[C@H](NC(=O)c1sccc1NS(=O)(=O)c1cc(-c2cccc(CN)c2)cc2c1OCC2)C(=O)O`, the Kd on Neuropilin-1 worked out at 2440 nM.

For `N=C(N)NCCC[C@H](NC(=O)c1sccc1NS(=O)(=O)c1cc(-c2cccc(CN3CCOCC3)c2)cc2c1OCC2)C(=O)O`, on Neuropilin-1, the Kd is 3760 nM.

Consider `N=C(N)NCCC[C@H](NC(=O)c1sccc1NS(=O)(=O)c1cc(-c2cccc(CN3CCC(N4CCOCC4)CC3)c2)cc2c1OCC2)C(=O)O`, for which the dissociation constant Kd at Neuropilin-1 amounted to 1380 nM.

As to `N#CCC1CCN(Cc2cccc(-c3cc4c(c(S(=O)(=O)Nc5ccsc5C(=O)N[C@@H](CCCNC(=N)N)C(=O)O)c3)OCC4)c2)CC1`, at Neuropilin-1, the Kd is 1410 nM.

`N=C(N)NCCC[C@H](NC(=O)c1sccc1NS(=O)(=O)c1cc(-c2ccccc2CN)cc2c1OCC2)C(=O)O`: the Kd on Neuropilin-1 was determined as 1870 nM.

Consider `N=C(N)NCCC[C@H](NC(=O)c1sccc1NS(=O)(=O)c1cc(-c2cccc(CN3CCC(C(N)=O)CC3)c2)cc2c1OCC2)C(=O)O`, for which the Kd on Neuropilin-1 turned out to be 1560 nM.

As for `CNC(=O)C1CCN(Cc2cccc(-c3cc4c(c(S(=O)(=O)Nc5ccsc5C(=O)N[C@@H](CCCNC(=N)N)C(=O)O)c3)OCC4)c2)CC1`, the Kd on Neuropilin-1 was determined as 1330 nM.

Consider `N=C(N)NCCC[C@H](NC(=O)c1sccc1NS(=O)(=O)c1cc(-c2ccccc2)cc2c1OCC2)C(=O)O`, for which the Kd at Neuropilin-1 turned out to be 14400 nM.

With `N=C(N)NCCC[C@H](NC(=O)c1sccc1NS(=O)(=O)c1cc(-c2ccccc2CN2CCCCC2)cc2c1OCC2)C(=O)O`, the dissociation constant (Kd) at Neuropilin-1 turned out to be 2280 nM.

As to `N#CCC1CCN(Cc2ccccc2-c2cc3c(c(S(=O)(=O)Nc4ccsc4C(=O)N[C@@H](CCCNC(=N)N)C(=O)O)c2)OCC3)CC1`, the Kd on Neuropilin-1 is 1860 nM.

For the compound `CN(C)Cc1cccc(-c2cc3c(c(S(=O)(=O)Nc4ccsc4C(=O)N[C@@H](CCCNC(=N)N)C(=O)O)c2)OCC3)c1`, the Cmax with Mus musculus [1] came to 1959.8 ng/mL. In addition, in the data set with Mus musculus [2], the t1/2 came out at 40.8 min. In addition, in the data set on Mus musculus [3], the Tmax is 4.8 min. In addition, the Vd with Mus musculus [4] is 1.05261 L/kg. Moreover, on Neuropilin-1, the Kd stood at 4520 nM. Besides, in the data set on Mus musculus [5], the AUC is 564.44 ng·h/mL.

As for `N=C(N)NCCC[C@H](NC(=O)c1sccc1NS(=O)(=O)c1cc(-c2ccc3c(c2)CNC3)cc2c1OCC2)C(=O)O`, the Kd on Neuropilin-1 was 2170 nM.

For the compound `N=C(N)NCCC[C@H](NC(=O)c1sccc1NS(=O)(=O)c1cc(-c2ccccc2CN2CCC(N3CCOCC3)CC2)cc2c1OCC2)C(=O)O`, the Kd at Neuropilin-1 was found to be 1500 nM.

`N=C(N)NCCC[C@H](NC(=O)c1sccc1NS(=O)(=O)c1cc(-c2ccccc2CN2CCC(C(N)=O)CC2)cc2c1OCC2)C(=O)O`: on Neuropilin-1, the Kd was 2050 nM.

As to `N=C(N)NCCC[C@H](NC(=O)c1sccc1NS(=O)(=O)c1cc(-c2cccc3c2CNC3)cc2c1OCC2)C(=O)O`, at Neuropilin-1, the dissociation constant Kd is 2470 nM.

With `N=C(N)NCCC[C@H](NC(=O)c1sccc1NS(=O)(=O)c1cc(-c2cccc(CN3CCCCC3)c2)cc2c1OCC2)C(=O)O`, on Neuropilin-1, the Kd came out at 1170 nM.
